High-throughput results: PubChem, several laboratories
Only some compounds are listed: those with a hit (about 2.2% of all), similar ones and a draw of the others.
Hsp70 activator: switches on Hsp70 transcription; HeLa Hsp70 promoter luciferase reporter, luminescence; scaled: vehicle 0, proteasome-inhibitor control 100%; hit rate 0.04% among 200,000; activation, % at 10 µM;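 active means activation above the mean across all tested compounds plus 3 SD, cutoff set per campaign, cut at about 5.5% in these data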;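 further: 100% = MG132 at 30 µM as the positive control and 0% = DMSO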
MDM2 E3 inh: inhibitors of human Mdm2 E3 ubiquitin ligase; AID 1230; Q00987; hit rate 0.11% among 210,000; signal enhancement, % at 5 µM; cell-based MDM2 ubiquitination luciferase reporter, 2 h; 0 = plate control, 100 = twice control, blank-subtracted;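 active means signal enhancement of 30% or more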;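 further: luminescence tracks abundance of the self-degrading MDM2-luciferase fusion protein; higher signal means inhibition of MDM2 E3 ligase activity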
Target sequence (Q00987 whole entry, looked up, the tested form may be a part): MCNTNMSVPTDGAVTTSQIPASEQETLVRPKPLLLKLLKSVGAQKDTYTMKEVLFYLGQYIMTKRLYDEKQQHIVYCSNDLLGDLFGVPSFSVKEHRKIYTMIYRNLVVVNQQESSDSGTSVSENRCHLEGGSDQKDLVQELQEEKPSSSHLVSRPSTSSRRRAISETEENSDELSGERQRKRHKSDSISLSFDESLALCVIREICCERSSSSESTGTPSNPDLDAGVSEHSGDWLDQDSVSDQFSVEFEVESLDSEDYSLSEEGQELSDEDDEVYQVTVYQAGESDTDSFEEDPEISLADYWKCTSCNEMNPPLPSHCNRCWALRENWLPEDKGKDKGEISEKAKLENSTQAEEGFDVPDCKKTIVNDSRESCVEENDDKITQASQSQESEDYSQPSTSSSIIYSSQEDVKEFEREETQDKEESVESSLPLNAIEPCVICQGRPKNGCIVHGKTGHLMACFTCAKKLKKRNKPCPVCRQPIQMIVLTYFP
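Test system: stable mammalian line carrying autodegrading MDM2–luciferase fusion reporter; quantity: 2000 cells in each well; times: 4 h cell settling then 2 h compound exposure, 37 °C; detection: luminescence with SteadyLite reagent, 15 min at room temperature; evaluation: percent signal gain over controls, blank-subtracted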
INS promoter inh: TRM-6 insulin promoter activity inhibition. hit rate 0.9% among 130,000. TRM-6 cells (human fetal islet line), insulin promoter-eGFP reporter, imaging; reporter expression induced with tamoxifen. inhibition, % at 2 µM. AID 1273;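 active means inhibition above the mean plus 3 SD, with well images judged a real hit on visual review, cut at about 60% in these data, passing the limit was not always enough; inconclusive means inhibition over the cutoff but images rejected on review; inactive means inhibition not above the cutoff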
Wee1 degr inh: blocks degradation of human Wee1 kinase. HeLa Luc-Wee1K328M stability, luciferase luminescence; 100% = proteasome inhibitor MG132 effect. reporter increase, % at 5 µM. hit rate 1.2% among 220,000. AID 1321;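 active means activation above the mean of all tested compounds plus 3 SD, set per screening run, cut at about 8.8% in these data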;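 further: cells exposed to compound for 20 h before luminescence read; 0% = DMSO alone and 100% = MG132 at 30 µM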
Insulin prom up: MIN6 insulin promoter up-regulation. MIN6 insulin promoter-GFP reporter, high-content imaging; hits give high values. z-score at 5 µM. hit rate 0.3% among 190,000. AID 1625;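 active means z-score above 3 at 5 µM with at least 500 cells counted in the well; inconclusive means wells under 500 cells, flagged as cytotoxic or low count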
RBBP9 inh: blocks human serine hydrolase RBBP9; hit rate 0.2% among 220,000; O75884; recombinant RBBP9, FP-Rh probe fluorescence polarization; AID 1515; inhibition, % at 7.94 µM;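 active means inhibition above the campaign mean of all tested compounds plus 3 SD, cut at about 14% in these data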;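 further: plate controls were DMSO wells with RBBP9 for no effect and wells lacking RBBP9 protein for full effect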
Target sequence (O75884 whole entry, looked up): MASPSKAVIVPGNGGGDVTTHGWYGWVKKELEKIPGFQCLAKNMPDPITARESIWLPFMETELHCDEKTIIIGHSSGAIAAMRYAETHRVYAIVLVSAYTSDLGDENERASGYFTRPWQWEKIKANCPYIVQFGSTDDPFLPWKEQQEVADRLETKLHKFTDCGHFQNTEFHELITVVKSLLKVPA
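Measured by: FP readout at 525/598 nm; material: recombinant human RBBP9; also added: Serine-hydrolase probe FP-Rh, 375 nM pre-mixing; medium: Tris buffer pH 8.0, NaCl, Pluronic; replication: one well per compound; doses: one concentration, 7.94 µM nominal, 0.794% DMSO; timing: preincubation 30 min plus labeling 45 min at 25 °C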
Numbers without * were called inactive.

`COc1ccc(/C=N/NC(=O)c2cc(C3CC3)[nH]n2)cc1OC` gave MDM2 E3 inh -6, Wee1 degr inh 2, Insulin prom up 0.07 and RBBP9 inh -4.
For CCOC(=O)N1CCN(C(=S)Nc2ccc(C)cc2)CC1 the results were Hsp70 activator 0, MDM2 E3 inh 7, INS promoter inh 40, Wee1 degr inh 2, Insulin prom up -0.03 and RBBP9 inh -1.
For Cc1cc(C)n(/N=C/c2cccs2)c(=O)c1C#N the results were Hsp70 activator -1, MDM2 E3 inh 4, Wee1 degr inh 11* and RBBP9 inh -4.
Screening COc1ccc2cc(C3C(C#N)=C(N)OC(C)=C3C(C)=O)c(Cl)nc2c1 (stereo not given) returned Hsp70 activator 0, MDM2 E3 inh -15, Wee1 degr inh 9.0*, Insulin prom up -1.3 and RBBP9 inh -3.
For COc1cc(/C=C2\COC/C(=C\c3cc(OC)c(OC)c(OC)c3)C2=O)cc(OC)c1OC the results were MDM2 E3 inh 69*, Wee1 degr inh 127*, Insulin prom up -2.3 and RBBP9 inh 0.
`Cn1c(O)c(/C=C2\C=NN=C2c2ccccc2)sc1=S` gave MDM2 E3 inh 0, Wee1 degr inh 9.6*, Insulin prom up 0.09 and RBBP9 inh -3.
`COc1cccc(/C=N/n2c(N)nc3ccccc32)c1OC` gave Hsp70 activator 1, MDM2 E3 inh -12, INS promoter inh 20, Wee1 degr inh 1, Insulin prom up 1.3 and RBBP9 inh -1.
Screening Cc1nn(Cc2c(F)c(F)c(F)c(F)c2F)c(C)c1NC(=O)c1ccc(COc2cc(Cl)ccc2Cl)cc1 returned Hsp70 activator 0, MDM2 E3 inh -10, INS promoter inh -31, Wee1 degr inh 0, Insulin prom up -1.1 and RBBP9 inh -2.
For O=C(Nc1cccnc1)c1ccc(NC(=O)c2ccco2)cc1 the results were Hsp70 activator 0, MDM2 E3 inh -2, INS promoter inh 16, Wee1 degr inh 4, Insulin prom up 1.7 and RBBP9 inh -5.
`COc1ccc(CCNC(=O)CCCn2c(SCC(N)=O)nc3cc4c(cc3c2=O)OCO4)cc1OC` gave Hsp70 activator 0, MDM2 E3 inh -11, Wee1 degr inh -1, Insulin prom up 0.01 and RBBP9 inh -1.
For CCN(CC)CCC#CC(O)(c1ccccc1)c1ccccc1 the results were Hsp70 activator 0, MDM2 E3 inh 12, Wee1 degr inh -1, Insulin prom up -0.25 and RBBP9 inh -11.
CCOC(=O)c1sc(N(Cc2ccccc2)C(=O)CSc2nnc(C3CC3)n2N)nc1C was read as Hsp70 activator 0, MDM2 E3 inh -1, Wee1 degr inh 5, Insulin prom up -0.14 and RBBP9 inh -7.
For CCOC(=O)c1c(NC(NC(C)=O)C(Cl)(Cl)Cl)sc2c1CCCC2 (stereo not given) the results were Hsp70 activator 0, MDM2 E3 inh -16, Wee1 degr inh -2, Insulin prom up 0.32 and RBBP9 inh -4.
`COc1ccccc1CNC(=O)CSc1ccsc1[N+](=O)[O-]` gave Hsp70 activator 0, MDM2 E3 inh -13, INS promoter inh -50, Wee1 degr inh 9.2*, Insulin prom up 0.41 and RBBP9 inh 0.
Screening COC(=O)c1ccc(NC(=S)NNC(=O)CC(C)C)cc1 returned Hsp70 activator 0, MDM2 E3 inh 7, Wee1 degr inh 10*, Insulin prom up 1 and RBBP9 inh -6.
`Cc1cc2ccccn2c1C(=O)Nc1cccc(Cl)c1` gave Hsp70 activator 0, MDM2 E3 inh -12, INS promoter inh 15, Wee1 degr inh -1, Insulin prom up -0.53 and RBBP9 inh -9.
Screening CCOC(=O)/C(N=Nc1c(C)n(C)n(-c2ccccc2)c1=O)=C(\C)O returned Hsp70 activator 0, MDM2 E3 inh 2, Wee1 degr inh 8.9*, Insulin prom up -0.11 and RBBP9 inh -8.
For COc1ccccc1NC(=O)c1c(NC(=O)CCC(=O)O)sc2c1CCCCC2 the results were MDM2 E3 inh 0, Wee1 degr inh 8, Insulin prom up 0.34 and RBBP9 inh -4.
CCCCOC(=O)Nc1cc(C(=O)OC)ccc1C(=O)OC was read as Hsp70 activator 0, MDM2 E3 inh -18, INS promoter inh 65*, Wee1 degr inh -1, Insulin prom up 1.4 and RBBP9 inh 3.
O=C(O)c1cnc2ccccc2n1 was read as Hsp70 activator 0, MDM2 E3 inh -18, INS promoter inh 85*, Wee1 degr inh -1, Insulin prom up 0.49 and RBBP9 inh -3.
Screening Cc1nn(-c2c(Cl)cc(Cl)cc2Cl)c(=O)c2ccccc12 returned Hsp70 activator 0, MDM2 E3 inh -1, INS promoter inh 16, Wee1 degr inh 1, Insulin prom up 3.4* and RBBP9 inh -6.
For Cc1cc(C)c(NC(=O)c2sc3nc(C)[nH]c(=O)c3c2C)c(C)c1 the results were Hsp70 activator 0, MDM2 E3 inh 2, Wee1 degr inh 1, Insulin prom up -0.47 and RBBP9 inh -1.
Screening C[N+]1([O-])[C@@H]2Cc3cc4c(cc3[C@@H]1Cc1cc3c(cc12)OCO3)OCO4 (stereo not given in full) returned MDM2 E3 inh 13 and Insulin prom up -0.72.
COc1cccc(OC)c1C(=O)NNC(=O)c1cccc(COc2ccc3c(c2)CCC3)c1 was read as Hsp70 activator 0, MDM2 E3 inh 31*, INS promoter inh 4, Wee1 degr inh 5, Insulin prom up -0.31 and RBBP9 inh -2.
`OCCSc1nncn1/N=C/c1c[nH]c2ccccc12` gave Hsp70 activator 0, MDM2 E3 inh 5, INS promoter inh 43, Wee1 degr inh -1, Insulin prom up 0.37 and RBBP9 inh -2.
`Cc1nc2ccc(NC(=O)CCS(=O)(=O)c3ccccc3)cc2s1` gave Hsp70 activator 0, MDM2 E3 inh -7, INS promoter inh 32, Wee1 degr inh -5, Insulin prom up 0.59 and RBBP9 inh -12.
O=C1CC(c2cccc(Cl)c2)CC(O)=C1C=NC1CCCC1 (stereo not given) was read as Hsp70 activator 0, MDM2 E3 inh 32*, INS promoter inh -45, Wee1 degr inh -2, Insulin prom up 0.08 and RBBP9 inh -2.
O=C(O)c1ccc(NC(=S)NC2CCCCC2)cc1 was read as Hsp70 activator 0, MDM2 E3 inh 0, Wee1 degr inh 9.6*, Insulin prom up 0.3 and RBBP9 inh -5.
`COC(=O)c1c(NC(=O)CN2CCC3(O)CCCCC3C2c2cc(OC)ccc2OC)sc(C)c1C` (stereo not given) gave Hsp70 activator -1, MDM2 E3 inh 4, INS promoter inh 64*, Wee1 degr inh 7, Insulin prom up -0.23 and RBBP9 inh -4.
For COc1cc2cc(C)c3nnc(SCC(=O)Nc4cc(C)on4)n3c2cc1OC the results were Hsp70 activator 0, MDM2 E3 inh -11, Wee1 degr inh 0, Insulin prom up 6* and RBBP9 inh -3.
`Oc1cccc(Nc2nc(O)c(/C=C3\C=Nc4ccccc43)s2)c1` gave MDM2 E3 inh 3, Wee1 degr inh 5, Insulin prom up 0.44 and RBBP9 inh 17*.
